According to ChEMBL document CHEMBL3593156, “Bioactive Sesquiterpenes and Lignans from the Fruits of Xanthium sibiricum” (J Nat Prod, 2015):
pIC50: −log10 of the molar value.

Experiments:
[1] = Selectivity index, ratio of TC50 for African green monkey Vero cells to IC50 for Coxsackievirus B3-induced cytopathic effect in African green monkey Vero cells; format: toxicity, cell-based; conditions: read-out: Selectivity Index
In short: (§1)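 Vero cells (2.5 × 10^4 cells/well). TC50: cells incubated overnight, compounds applied in triplicate for 2 days, CPE read, 50% growth inhibition versus controls by Reed and Muench. IC50: cells infected 2 h with 100 TCID50 CVB3 (Nancy), compounds added until control CPE 4+, 50% CPE inhibition by Reed and Muench. SI = TC50/IC50.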

[2] = Antiviral activity against Influenza A virus (A/FM/1/47(H1N1)) infected in MDCK cells assessed as inhibition of virus-induced cytopathic effect; format: functional, cell-based, Influenza A virus (A/Fort Monmouth/1/1947(H1N1))
In short: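 MDCK cells (2.5 × 10^4 cells/well) plated 24 h, PBS-washed, infected 2 h with 100 TCID50 influenza A/FM/1/47 (H1N1); compounds at various concentrations added, incubation until control CPE reached 4+. Triplicate, at least three separate runs; IC50 = minimal concentration inhibiting 50% CPE, Reed and Muench method.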

[3] = Cytotoxicity against African green monkey Vero cells assessed as growth inhibition by CPE assay; format: cell-based; conditions: chlorocebus sabaeus, read-out: TC50 (the source's name)
In short: (§2)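 Vero or MDCK cells (2.5 × 10^4/well) were seeded and incubated overnight. Medium was then replaced with compounds at various concentrations in triplicate. After a 2-day incubation, cytotoxicity was scored by CPE. TC50 is the concentration inhibiting 50% of cell growth versus controls (Reed and Muench). Values are means of three independent determinations.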

[4] = Cytotoxicity against MDCK cells assessed as growth inhibition by CPE assay; format: cell-based, Canis lupus familiaris; conditions: dog, read-out: TC50 (the source's name); in short: as §2
[5] = Selectivity index, ratio of TC50 for MDCK cells to IC50 for Influenza A virus (A/FM/1/47(H1N1))-induced cytopathic effect in MDCK cells; format: toxicity, cell-based; conditions: dog, read-out: Selectivity Index
In short: as §1, with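 “MDCK” for “Vero”, “IC50: PBS-washed” for “IC50:”, “influenza A/FM/1/47 (H1N1),” for “CVB3 (Nancy),”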

Mus musculus [6] = test: Antiinflammatory activity in ICR mouse assessed as inhibition of croton oil-induced ear edema at 50 mg/ml administered 1 hr prior to croton oil challenge measured after 4 hrs relative to control; format: functional
In short: (§3)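 Male ICR mice (18−20 g, n = 10 per group) received 0.4 mg croton oil in […] acetone on the left ear. Treatment was applied 1 h before the croton oil, and the animals were killed 4 h after it. Edema was taken as the weight difference between 8 mm punches of the treated and untreated ears, expressed as % reduction versus control mice.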

Coxsackievirus B3 = test: Antiviral activity against Coxsackievirus B3 infected in African green monkey Vero cells assessed as inhibition of virus-induced cytopathic effect; format: functional, organism-based; conditions: Enterovirus B
In short: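 Vero cells (2.5 × 10^4/well) were plated for 24 h, infected 2 h with 100 TCID50 Coxsackievirus B3 (Nancy), then given compounds at various concentrations until control CPE reached 4+. Run in triplicate, at least three times. IC50 is the concentration inhibiting 50% of CPE (Reed and Muench). SI = TC50/IC50.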

[7] = Antiinflammatory activity in C57BL6/J mouse BV2 cells assessed as inhibition of LPS-induced nitric oxide production after 24 hrs by Griess assay; format: functional, cell-based; conditions: BV-2, 24 h
In short: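 Mouse (C57BL6/J) macrophages grown 24 h at 37 °C in RPMI1640, then given 1 μg/mL LPS plus test compounds for a further 24 h at 37 °C. Blank, LPS-only and dexamethasone (10−6 M) wells served as controls. Nitrite in supernatant was read with Griess reagent at 570 nm against a sodium nitrite standard.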

Mus musculus [8] = test: Antiinflammatory activity in ICR mouse assessed as inhibition of croton oil-induced ear edema at 1 mg/ml administered 1 hr prior to croton oil challenge measured after 4 hrs relative to control; format: functional; in short: as §3

| Structure (SMILES) | selectivity ratio [1] | pIC50 [2] | CC50 [3] | CC50 [4] | selectivity ratio [5] | inhibition (INH) (Mus musculus [6]) | pIC50 (Coxsackievirus B3) | pIC50 [7] | inhibition (INH) (Mus musculus [8]) |
| --- | --- | --- | --- | --- | --- | --- | --- | --- | --- |
| C=C1C(=O)O[C@@H]2C=C(CCC(C)=O)[C@@H](C)CC[C@@H]12 | 3 | 5.07 | 19.2 µM | 19.3 µM | 2.2 | <20% | 5.19 | 5.07 | – |
| C=C1C(=O)O[C@H]2C[C@H](C)C(CCC(C)=O)=CC[C@H]12 | – | < 4.46 | – | – | – | 46.9% | < 4.46 | 5.25 | – |
| C=C1[C@H]2C[C@H]2[C@]2(C)CC(=O)C3=C(C)C(=O)O[C@@H]3[C@@H]12 | – | < 4.46 | – | – | – | – | < 4.46 | < 5.00 | – |
| C=C1[C@@H]2C[C@@H]2[C@@]2(C)C=C3OC(=O)C(C)=C3[C@@H](O)[C@H]12 | – | < 4.46 | – | – | – | – | < 4.46 | < 5.00 | – |
| COC(=O)CC1=CC[C@H]2[C@H](C[C@@H]1C)OC(=O)[C@H]2C | – | < 4.46 | – | – | – | – | < 4.46 | < 5.00 | – |
| C[C@H]1C[C@@H]2OC(=O)[C@H](C)[C@H]2C=CC1=O | – | < 4.46 | – | – | – | – | < 4.46 | < 5.00 | – |
| C[C@@H]1C(=O)O[C@H]2C[C@H](C)C(C(=O)O)=CC[C@@H]21 | – | < 4.46 | – | – | – | – | < 4.46 | < 5.00 | – |
| C[C@H]1C[C@@H]2OC(=O)[C@H](C)[C@H]2CC=C1C(=O)O | – | < 4.46 | – | – | – | – | < 4.46 | < 5.00 | – |
| C[C@H]1C[C@@H]2OC(=O)[C@H](C)[C@H]2CC=C1C=O | – | < 4.46 | – | – | – | – | < 4.46 | < 5.00 | – |
| C=C1C(=O)O[C@H]2C[C@H](C)C(C=O)=CC[C@H]12 | 3.6 | 5.19 | 69.3 µM | 48.1 µM | 7.5 | <20% | 4.72 | 5.52 | – |
| COc1cc([C@H]2Oc3c(OC)cc(C(=O)[C@@H](O)CO)cc3[C@@H]2CO)ccc1O | – | < 4.46 | – | – | – | – | < 4.46 | < 5.00 | – |
| COc1cc([C@@H]2Oc3c(OC)cc(C(=O)[C@H](O)CO)cc3[C@H]2CO)ccc1O | – | < 4.46 | – | – | – | – | < 4.46 | < 5.00 | – |
| CC(O)CCC1=CC[C@H]2[C@@H](C[C@@H]1C)OC(=O)[C@@H]2C (stereo not given in full) | – | < 4.46 | – | – | – | – | < 4.46 | 5.24 | – |
| CC(=O)/C=C/C1=CC[C@H]2[C@H](C[C@@H]1C)OC(=O)[C@@H]2C | – | < 4.46 | – | – | – | <20% | < 4.46 | 5.43 | – |
| CC(=O)CCC1=CC[C@H]2[C@H](C[C@@H]1C)OC(=O)[C@@H]2C | 12.1 | < 4.46 | 77.6 µM | – | – | <20% | 5.19 | < 5.00 | – |
| CC(=O)/C=C/C1=CC[C@H]2[C@H](C[C@@H]1C)OC(=O)[C@H]2C | – | < 4.46 | – | – | – | – | < 4.46 | < 5.00 | – |
| CC1=C2C[C@H]3[C@@]4(CO4)[C@H](O)C=C[C@]3(C)C[C@@H]2OC1=O | 3.6 | 4.48 | 69.3 µM | 100 µM | 3 | – | 4.72 | < 5.00 | – |
| CC(=C/C(=O)O)/C=C/[C@]1(O)[C@@]2(C)CO[C@]1(C)C[C@@H](O)C2 | – | < 4.46 | – | – | – | – | < 4.46 | < 5.00 | – |
| CC(=C/C(=O)O)/C=C/[C@]1(O)[C@@]2(C)CO[C@]1(C)CC(=O)C2 | – | < 4.46 | – | – | – | – | < 4.46 | < 5.00 | – |
| COc1cc(C(O)C(CO)Oc2ccc(C(=O)O)cc2OC)ccc1O (stereo not given) | – | 5.08 | – | 100 µM | 11.9 | – | < 4.46 | < 5.00 | – |
| CCOC(=O)c1ccc(O)c(O)c1 | 2.1 | < 4.46 | 23.1 µM | – | – | – | 4.95 | < 5.00 | – |
| C[C@@H]1C[C@H]2[C@@H]3CCC4=CC(=O)C=C[C@]4(C)[C@@]3(F)[C@@H](O)C[C@]2(C)[C@@]1(O)C(=O)CO [DEXAMETHASONE] | – | – | – | – | – | – | – | 7.60 | 70.5% |
| CCOC(=O)/C=C/c1ccc(O)c(O)c1 [ETHYL CAFFEATE] | – | 5.43 | – | 19.3 µM | 5.2 | – | < 4.46 | 5.60 | – |
| C=C1CC=C[C@]2(C)C[C@]3(O)OC(=O)C(C)C3=C[C@@H]12 (stereo not given in full) [HYDROXYLINDESTENOLIDE] | – | < 4.46 | – | – | – | 37.7% | < 4.46 | 5.41 | – |
| CCOC(=O)C1=C[C@@H](OC(CC)CC)[C@H](NC(C)=O)[C@@H](N)C1 [OSELTAMIVIR] | – | 5.57 | – | 3120 µM | 1140 | – | – | – | – |
| Cc1cc(CCCOc2c(C)cc(-c3noc(C(F)(F)F)n3)cc2C)on1 [PLECONARIL] | 16200 | – | 40.5 µM | – | – | – | 8.60 | – | – |
| NC(=O)c1ncn([C@@H]2O[C@H](CO)[C@@H](O)[C@H]2O)n1 [RIBAVIRIN] | 6.8 | – | – | – | – | – | 2.92 | – | – |
